Results taken from ChEMBL document CHEMBL1156763, “1,8-Naphthyridines VIII. Novel 5-aminoimidazo[1,2-a] [1,8]naphthyridine-6-carboxamide and 5-amino[1,2,4]triazolo[4,3-a] [1,8]naphthyridine-6-carboxamide derivatives showing potent analgesic or anti-inflammatory activity, respectively, and completely devoid of acute gastrolesivity” (Eur J Med Chem, 2010).

Assays:
Mus musculus [1] = assay: Analgesic activity in Swiss mouse assessed as inhibition of acetic acid-induced writhing response at 25 mg/kg, po administered 1 hr before acetic acid challenge measured for 30 mins relative to control; format: functional
In short: (§1)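 Mice of either sex (25–35 g), fasted overnight, dosed by oral gavage with test agent suspended in 0.5% methylcellulose; controls got vehicle alone. Each hind-limb full extension counted as a writhe over 30 min after the noxious agent. % inhibition from treated vs control writhing; groups of 8–10; Student's t-test. Dosing starts at 100 mg/kg, then halved stepwise.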

Mus musculus [2] = assay: Sedative activity in Swiss mouse assessed as inhibition of spontaneous locomotor activity at 50 mg/kg, po dose measured for every 5 mins up to 90 mins; format: organism-based; parameters: dose 50 mg/kg, route oral
In short: (§2)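 Overnight-fasted mice given compound (0.5% methylcellulose) or vehicle by oral gavage, then housed singly in an activity cage. Locomotion auto-recorded in 5-min intervals for 90 min; pulses of the final 30 min scored. % inhibition versus controls; runs between 9.00 and 13.00; groups of 8–10; Student's t-test.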

Mus musculus [3] = assay: Sedative activity in Swiss mouse assessed as inhibition of spontaneous locomotor activity at 100 mg/kg, po dose measured for every 5 mins up to 90 mins; format: organism-based; parameters: dose 100 mg/kg, route oral; in short: as §2
Mus musculus [4] = assay: Analgesic activity in Swiss mouse assessed as inhibition of acetic acid-induced writhing response at 12.5 mg/kg, po administered 1 hr before acetic acid challenge measured for 30 mins relative to control; format: functional; in short: as §1
Mus musculus [5] = assay: Sedative activity in Swiss mouse assessed as inhibition of spontaneous locomotor activity at 12.5 mg/kg, po dose measured for every 5 mins up to 90 mins; format: organism-based; parameters: dose 12.5 mg/kg, route oral; in short: as §2
Mus musculus [6] = assay: Analgesic activity in Swiss mouse assessed as inhibition of acetic acid-induced writhing response at 6.25 mg/kg, po administered 1 hr before acetic acid challenge measured for 30 mins relative to control; format: functional; in short: as §1
Mus musculus [7] = assay: Analgesic activity in Swiss mouse assessed as inhibition of acetic acid-induced writhing response at 100 mg/kg, po administered 1 hr before acetic acid challenge measured for 30 mins relative to control; format: functional; in short: as §1
Rattus norvegicus [8] = assay: Antiinflammatory activity against carrageenan-induced paw edema in Wistar rat assessed as inhibition of hind paw edema at 100 mg/kg, po administered 1 hr prior to carrageenan challenge measured after 3 hrs relative to control; format: functional
In short: (§3)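 Wistar rats of either sex (250–300 g), fasted overnight, gavaged with compound in 0.5% methylcellulose. 1 h later, 0.1 mL 1% carrageenan injected subcutaneously into the plantar hind paw. Paw volume read by plethysmometer right after injection and 3 h later. Control edema set as 100, % inhibition from swelling difference. Groups of 8–10; Student's t-test.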

Mus musculus [9] = assay: Analgesic activity in Swiss mouse assessed as inhibition of acetic acid-induced writhing response at 50 mg/kg, po administered 1 hr before acetic acid challenge measured for 30 mins relative to control; format: functional; in short: as §1
Rattus norvegicus [10] = assay: Acute gastrolesivity in Wistar rat assessed as appearance of gastric damage at 200 mg/kg, po after 5 hrs; format: toxicity, organism-based, Stomach; parameters: dose 200 mg/kg, route oral; conditions: in vivo
In short: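 Wistar rats (250–300 g), either sex, fasted overnight; compound suspended in 0.5% methylcellulose, single oral gavage at 200 mg kg^-1 (1 mL 100 g^-1). Stomachs excised 5 h later, fixed in 2% formalin, opened along greater curvature, examined by stereomicroscope by blinded observer. Reported as number of animals with gastric damage over treated animals (eight per group).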

Rattus norvegicus [11] = assay: Antiinflammatory activity against carrageenan-induced paw edema in Wistar rat assessed as inhibition of hind paw edema at 25 mg/kg, po administered 1 hr prior to carrageenan challenge measured after 3 hrs relative to control; format: functional; in short: as §3
Rattus norvegicus [12] = assay: Antiinflammatory activity against carrageenan-induced paw edema in Wistar rat assessed as inhibition of hind paw edema at 6.25 mg/kg, po administered 1 hr prior to carrageenan challenge measured after 3 hrs relative to control; format: functional; in short: as §3
Rattus norvegicus [13] = assay: Antiinflammatory activity against carrageenan-induced paw edema in Wistar rat assessed as inhibition of hind paw edema at 50 mg/kg, po administered 1 hr prior to carrageenan challenge measured after 3 hrs relative to control; format: functional; in short: as §3
Rattus norvegicus [14] = assay: Antiinflammatory activity against carrageenan-induced paw edema in Wistar rat assessed as inhibition of hind paw edema at 12.5 mg/kg, po administered 1 hr prior to carrageenan challenge measured after 3 hrs relative to control; format: functional; in short: as §3
Rattus norvegicus [15] = assay: Antiinflammatory activity against carrageenan-induced paw edema in Wistar rat assessed as inhibition of hind paw edema at 1.6 mg/kg, po administered 1 hr prior to carrageenan challenge measured after 3 hrs relative to control; format: functional; in short: as §3
Rattus norvegicus [16] = assay: Antiinflammatory activity against carrageenan-induced paw edema in Wistar rat assessed as inhibition of hind paw edema at 3.12 mg/kg, po administered 1 hr prior to carrageenan challenge measured after 3 hrs relative to control; format: functional; in short: as §3
Mus musculus [17] = assay: Analgesic activity in Swiss mouse assessed as inhibition of acetic acid-induced writhing response at 1.6 mg/kg, po administered 1 hr before acetic acid challenge measured for 30 mins relative to control; format: functional
Mus musculus [18] = assay: Analgesic activity in Swiss mouse assessed as inhibition of acetic acid-induced writhing response at 3.12 mg/kg, po administered 1 hr before acetic acid challenge measured for 30 mins relative to control; format: functional
Rattus norvegicus [19] = assay: Antiinflammatory activity against carrageenan-induced paw edema in Wistar rat assessed as inhibition of hind paw edema at 10 mg/kg, po administered 1 hr prior to carrageenan challenge measured after 3 hrs relative to control; format: functional; in short: as §3
Mus musculus [20] = organism: Mus musculus; assay: animal or person; conditions: Swiss, po, read-out: INH
Mus musculus [21] = assay: Sedative activity in Swiss mouse assessed as inhibition of spontaneous locomotor activity at 10 mg/kg, po dose measured for every 5 mins upto 90 mins; format: functional; in short: as §2

SMILES	inhibition in vivo at 25 mg/kg (Mus musculus [1]) [%]	inhibition at 50 mg/kg (Mus musculus [2]) [%]	inhibition at 100 mg/kg (Mus musculus [3]) [%]	inhibition in vivo at 12.5 mg/kg (Mus musculus [4]) [%]	inhibition in vivo at 6.25 mg/kg (Mus musculus [6]) [%]	inhibition in vivo at 100 mg/kg (Mus musculus [7]) [%]	inhibition in vivo at 100 mg/kg (Rattus norvegicus [8]) [%]	inhibition in vivo at 50 mg/kg (Mus musculus [9]) [%]	Activity (Rattus norvegicus [10])	other results
CCOc1cnc2c(C(=O)N(CC)CC)c(N3CCN(C)CC3)c3cccnc3n12	54	46	60	48	17	97	26	62	Non-toxic	inhibition at 12.5 mg/kg (Mus musculus [5]): 15%
CCNC(=O)c1c(NCC(C)C)c2cccnc2n2c(C(C)C)nnc12			48			81	60	21	Non-toxic	inhibition in vivo at 25 mg/kg (Rattus norvegicus [11]): 47%; inhibition in vivo at 6.25 mg/kg (Rattus norvegicus [12]): 40%; inhibition in vivo at 50 mg/kg (Rattus norvegicus [13]): 50%; inhibition in vivo at 12.5 mg/kg (Rattus norvegicus [14]): 49%; inhibition in vivo at 1.6 mg/kg (Rattus norvegicus [15]): 18%; inhibition in vivo at 3.12 mg/kg (Rattus norvegicus [16]): 35%
CCN(CC)C(=O)c1c(N2CCN(C)CC2)c2cccnc2n2c(C(C)C)nnc12	90	100		92	83	88		85	Non-toxic	inhibition in vivo at 1.6 mg/kg (Mus musculus [17]): 39%; inhibition in vivo at 3.12 mg/kg (Mus musculus [18]): 85%
COc1ccc2c(c1)c(CC(=O)O)c(C)n2C(=O)c1ccc(Cl)cc1 [INDOMETHACIN]										inhibition in vivo at 10 mg/kg (Rattus norvegicus [19]): 51%; inhibition in vivo at 10 mg/kg (Mus musculus [20]): 84%
CN1C(=O)CN=C(c2ccccc2)c2cc(Cl)ccc21 [DIAZEPAM]										inhibition in vivo at 10 mg/kg (Mus musculus [21]): 98%
